Converted amounts (≈) assume the structure as drawn. The source made the active and inactive calls. The rule behind the calls is not given here.
Legend:
Bacillus subtilis [1] = assay: Antibacterial activity against Bacillus subtilis BD54; format: functional
Streptococcus pneumoniae [2] = assay: Antibacterial activity against penicillin-resistant Streptococcus pneumoniae 700670; format: functional
Method in brief: (§1)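 Streptococci tested by CLSI broth microdilution in Mueller-Hinton broth with 5% defibrinated horse blood, log-phase inoculum at 1 x 10^5 CFU/ml. Incubated 37°C with shaking, 16 to 20 h, in 5% humidified CO2. Compounds at 1% DMSO final. MIC is the lowest concentration without growth by OD600. Quadruplicate; highest MIC reported.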

Staphylococcus aureus [3] = assay: Antibacterial activity against Staphylococcus aureus Smith 13709; format: functional
Method in brief: (§2)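 Broth microdilution per CLSI with modified incubation. Log-phase cultures in cation-adjusted Mueller-Hinton broth, seeded at 1 x 10^5 CFU/ml. Compounds from DMSO stocks, 1% DMSO final. Incubated 37°C, 16 to 20 h, shaken. Growth read as OD600. MIC is the lowest concentration with no apparent growth. Run in quadruplicate; highest value reported.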

Escherichia coli [4] = assay: Antibacterial activity against Escherichia coli J53; format: functional
Enterococcus faecium [5] = assay: Antibacterial activity against Enterococcus faecium 19434; format: functional; method in brief: as §2
Enterococcus faecalis [6] = assay: Antibacterial activity against vancomycin-resistant Enterococcus faecalis 51575; format: functional; method in brief: as §2
Klebsiella pneumoniae = assay: Antibacterial activity against Klebsiella pneumoniae 5657; format: functional
Pseudomonas aeruginosa = assay: Antibacterial activity against Pseudomonas aeruginosa 27853; format: functional
Bacillus cereus [7] = assay: Antibacterial activity against Bacillus cereus 6464; format: functional
Streptococcus pneumoniae [8] = assay: Antibacterial activity against penicillin-resistant Streptococcus pneumoniae 700674; format: functional; method in brief: as §1
Bacillus thuringiensis [9] = assay: Antibacterial activity against Bacillus thuringiensis 10792; format: functional
Bacillus cereus [10] = assay: Antibacterial activity against Bacillus cereus 4342; format: functional
Staphylococcus aureus [11] = assay: Antibacterial activity against HB-EMAU-resistant and ciprofloxacin-resistant Staphylococcus aureus Smith; format: functional; method in brief: as §2
Streptococcus pneumoniae [12] = assay: Antibacterial activity against penicillin-resistant Streptococcus pneumoniae 700671; format: functional; method in brief: as §1
Staphylococcus aureus [13] = assay: Antibacterial activity against methicillin-resistant Staphylococcus aureus 1123; format: functional; method in brief: as §2
Staphylococcus aureus [14] = assay: Antibacterial activity against mupirocin-resistant Staphylococcus aureus 777; format: functional; method in brief: as §2
Staphylococcus aureus [15] = assay: Antibacterial activity against HB-EMAU-resistant Staphylococcus aureus Smith; format: functional; method in brief: as §2
Streptococcus pneumoniae [16] = assay: Antibacterial activity against Streptococcus pneumoniae 49619; format: functional; method in brief: as §1
Streptococcus pneumoniae [17] = assay: Antibacterial activity against penicillin-resistant Streptococcus pneumoniae 700673; format: functional; method in brief: as §1
Enterococcus faecalis [18] = assay: Antibacterial activity against vancomycin-resistant Enterococcus faecalis 51299; format: functional; method in brief: as §2
[19] = system: Stenotrophomonas maltophilia; assay: Antibacterial activity against Stenotrophomonas maltophilia 13637; format: functional
[20] = Inhibition of Bacillus subtilis gyrase
[21] = Therapeutic index, CC50 for MRC5 cells/MIC for Staphylococcus aureus Smith; format: cell-based; settings: human
Staphylococcus aureus [22] = assay: Antibacterial activity against mupirocin-sensitive Staphylococcus aureus 2529; format: functional
[23] = Inhibition of Bacillus subtilis topoisomerase 4
Bacillus thuringiensis [24] = assay: Antibacterial activity against Bacillus thuringiensis 33679; format: functional
Enterococcus faecium [25] = assay: Antibacterial activity against vancomycin-resistant Enterococcus faecium B42762; format: functional; method in brief: as §2
Staphylococcus aureus [26] = assay: Antibacterial activity against Staphylococcus aureus 1081; format: functional; method in brief: as §2
Streptococcus pyogenes = assay: Antibacterial activity against Streptococcus pyogenes 12344; format: functional
Staphylococcus aureus [27] = assay: Antibacterial activity against methicillin-resistant Staphylococcus aureus 1132; format: functional; method in brief: as §2
Staphylococcus aureus [28] = assay: Antibacterial activity against ciprofloxacin-resistant Staphylococcus aureus Smith; format: functional; method in brief: as §2
Staphylococcus aureus [29] = assay: Antibacterial activity against Staphylococcus aureus 25923; format: functional; method in brief: as §2
[30] = Cytotoxicity against human MRC5 cells; format: cell-based
Method in brief: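 MRC-5 human diploid fibroblasts, 4 x 10^3 cells per well, exposed to compound from DMSO stock (final 1%) in minimal essential medium with 10% fetal calf serum for 72 h at 37°C beside a DMSO-only control.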

Enterococcus faecalis [31] = assay: Antibacterial activity against Enterococcus faecalis 29212; format: functional; method in brief: as §2
Staphylococcus aureus [32] = assay: Antibacterial activity against Staphylococcus aureus Smith in presence of 10% FCS; format: functional
Staphylococcus aureus [33] = assay: Antibacterial activity against methicillin-resistant Staphylococcus aureus 1094; format: functional; method in brief: as §2
Enterococcus faecium [34] = assay: Antibacterial activity against vancomycin-resistant Enterococcus faecium 1644; format: functional; method in brief: as §2
Enterococcus faecalis [35] = assay: Antibacterial activity against vancomycin-resistant Enterococcus faecalis 700802; format: functional; method in brief: as §2
Streptococcus pneumoniae [36] = assay: Antibacterial activity against penicillin-resistant Streptococcus pneumoniae 700677; format: functional; method in brief: as §1
Staphylococcus aureus [37] = assay: Antibacterial activity against methicillin-resistant Staphylococcus aureus B42876; format: functional; method in brief: as §2
Bacillus subtilis [38] = assay: Inhibition of DNA synthesis in Bacillus subtilis BD54; format: functional, organism-based
Method in brief: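 B. subtilis BD54 grown to log phase in C plus 50 medium; compound in DMSO added with [8-3H]adenine at time zero, at 5x or 1x MIC; samples over time. DNA = alkali-insensitive TCA-insoluble label; RNA = total TCA-insoluble minus DNA. Effect judged against diluent-control incorporation.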

Bacillus anthracis = assay: Antibacterial activity against Bacillus anthracis Sterne; format: functional
Enterococcus faecium [39] = assay: Antibacterial activity against vancomycin and linezolid-resistant Enterococcus faecium F118; format: functional; method in brief: as §2
Escherichia coli [40] = assay: Antibacterial activity against ciprofloxacin-resistant Escherichia coli XL1-Blue; format: functional; method in brief: as §2

`CC1CN(c2c(F)cc3c(=O)c(C(=O)O)cn(C4CC4)c3c2F)CCN1` (centres undefined) showed an MIC (Bacillus subtilis [1]) of 0.039 µg/mL (≈ 0.107 µM), an MIC (Streptococcus pneumoniae [2]) of 0.313 µg/mL (≈ 0.861 µM) and an MIC (Staphylococcus aureus [3]) of 0.078 µg/mL (≈ 0.215 µM). It also gave an MIC (Escherichia coli [4]) of 0.01 µg/mL (≈ 0.0275 µM), an MIC (Enterococcus faecium [5]) of 10 µg/mL (≈ 27.5 µM) and an MIC (Enterococcus faecalis [6]) of 0.313 µg/mL (≈ 0.861 µM). The MIC (Klebsiella pneumoniae) was 0.156 µg/mL (≈ 0.429 µM), the MIC (Pseudomonas aeruginosa) was 0.313 µg/mL (≈ 0.861 µM) and the MIC (Bacillus cereus [7]) was 0.078 µg/mL (≈ 0.215 µM). It also gave an MIC (Streptococcus pneumoniae [8]) of 0.625 µg/mL (≈ 1.72 µM), an MIC (Bacillus thuringiensis [9]) of 0.156 µg/mL (≈ 0.429 µM) and an MIC (Bacillus cereus [10]) of 0.078 µg/mL (≈ 0.215 µM). It also gave an MIC (Staphylococcus aureus [11]) of 5 µg/mL (≈ 13.8 µM), an MIC (Streptococcus pneumoniae [12]) of 0.313 µg/mL (≈ 0.861 µM) and an MIC (Staphylococcus aureus [13]) of 20 µg/mL (≈ 55 µM). For the same molecule, the MIC (Staphylococcus aureus [14]) was 40 µg/mL (≈ 110 µM), the MIC (Staphylococcus aureus [15]) was 0.078 µg/mL (≈ 0.215 µM) and the MIC (Streptococcus pneumoniae [16]) was 0.313 µg/mL (≈ 0.861 µM). The MIC (Streptococcus pneumoniae [17]) was 0.156 µg/mL (≈ 0.429 µM), the MIC (Enterococcus faecalis [18]) was 0.313 µg/mL (≈ 0.861 µM) and the MIC [19] was 0.078 µg/mL (≈ 0.215 µM). The IC50 [20] was 5.6 µM, the selectivity ratio [21] was greater than 1000 and the MIC (Staphylococcus aureus [22]) was 80 µg/mL (≈ 220 µM). The IC50 [23] was 4.2 µM, the MIC (Bacillus thuringiensis [24]) was 0.078 µg/mL (≈ 0.215 µM) and the MIC (Enterococcus faecium [25]) was 40 µg/mL (≈ 110 µM). For the same molecule, the MIC (Staphylococcus aureus [26]) was 10 µg/mL (≈ 27.5 µM), the MIC (Streptococcus pyogenes) was 0.156 µg/mL (≈ 0.429 µM) and the MIC (Staphylococcus aureus [27]) was 0.156 µg/mL (≈ 0.429 µM). It also gave an MIC (Staphylococcus aureus [28]) of 5 µg/mL (≈ 13.8 µM), an MIC (Staphylococcus aureus [29]) of 0.156 µg/mL (≈ 0.429 µM) and a CC50 [30] greater than 80 µg/mL. The MIC (Enterococcus faecalis [31]) was 0.313 µg/mL (≈ 0.861 µM), the MIC (Staphylococcus aureus [32]) was 0.078 µg/mL and the MIC (Staphylococcus aureus [33]) was 20 µg/mL (≈ 55 µM). The MIC (Enterococcus faecium [34]) was 40 µg/mL (≈ 110 µM), the MIC (Enterococcus faecalis [35]) was 0.313 µg/mL (≈ 0.861 µM) and the MIC (Streptococcus pneumoniae [36]) was 0.625 µg/mL (≈ 1.72 µM). For the same molecule, the MIC (Staphylococcus aureus [37]) was 80 µg/mL (≈ 220 µM), the Activity (Bacillus subtilis [38]) was “Active” and the MIC (Bacillus anthracis) was 0.039 µg/mL (≈ 0.107 µM). The MIC (Enterococcus faecium [39]) was 80 µg/mL (≈ 220 µM) and the MIC (Escherichia coli [40]) was 40 µg/mL (≈ 110 µM).

From ChEMBL document CHEMBL1142158, “Antibacterial activity and mechanism of action of a novel anilinouracil-fluoroquinolone hybrid compound” (Antimicrob Agents Chemother, 2007)
